Measurements from ChEMBL document CHEMBL1149827, “Dichapetalin-type triterpenoids and lignans from the aerial parts of Phyllanthus acutissima” (J Nat Prod, 2008).
In brackets after ≈: the same amount, converted by molar mass.

Assays:
MCF7 = test: Cytotoxicity against human MCF7 cells after 72 hrs by sulforhodamine B assay; type: functional; settings: MCF7, 72 h, read-out: ED50 (the source's name)
Method in brief: (§1)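 SRB assay. Samples from […] DMSO stock, final DMSO 0.5%, triplicate, 72 h at 37 °C, 5% CO2. Media: P-388 Fisher's + 5% BCS; KB DMEM + 10% BCS; Col-2, ASK MEM + 10% FBS; MCF-7, Lu-1 MEM + 5% BCS. TCA-fixed, 0.4% SRB stain, dye solubilized in 10 mM trizma base, A515 read. ED50 reported.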

KB = test: Cytotoxicity against human KB cells after 72 hrs by sulforhodamine B assay; type: functional; settings: read-out: ED50 (the source's name); method in brief: as §1
[1] = test system: Human immunodeficiency virus 1; test: Antiviral activity against deltaTat/Rev deffective HIV1 in 1A2 cells assessed as inhibition of metabolic activity in uninfected cells; type: functional; settings: Human immunodeficiency virus 1, 1A2
Method in brief: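 Uninfected 1A2 cells (same batch), run in parallel with the syncytium assay, with medium in place of virus. Serial dilutions in duplicate wells, 3 days. XTT–phenazine methosulfate added; formazan read at A450 with A650 reference. IC50 is the dose inhibiting 50% of metabolic activity.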

[2] = test system: Human immunodeficiency virus 1; test: Antiviral activity against deltaTat/Rev deffective HIV1 in 1A2 cells assessed as reduction of syncytium formation; type: functional, organism-based; settings: Human immunodeficiency virus 1, 1A2
Method in brief: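 1A2 cells seeded, then compound added as 2-fold serial dilutions in triplicate. After 1 h preincubation, ∆Tat/RevMC99 virus added. Virus, cell and cytotoxicity control wells; AZT positive control. EC50 is the concentration reducing syncytium formation by 50%.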

[3] = molecular target: Human immunodeficiency virus type 1 reverse transcriptase (Human immunodeficiency virus 1) (UniProt Q72547); test: Inhibition of HIV1 reverse transcriptase at 200 ug/ml
Method in brief: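 Tannin-free samples at final 200 µg/mL in 10% DMSO added to the reaction mix before HIV-1 RT. Control with 10% DMSO only; nevirapine (2 µg/mL) positive control. Duplicate wells averaged, % RT inhibition calculated.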

Lu1 = test: Cytotoxicity against human Lu1 cells after 72 hrs by sulforhodamine B assay; type: functional; settings: Lu1, 72 h, read-out: ED50 (the source's name); method in brief: as §1
[4] = Cytotoxicity against rat ASK cells after 72 hrs by sulforhodamine B assay; type: functional; settings: read-out: ED50 (the source's name); method in brief: as §1
Col2 = test: Cytotoxicity against human Col2 cells after 72 hrs by sulforhodamine B assay; type: functional; settings: Col2, 72 h, read-out: ED50 (the source's name); method in brief: as §1
[5] = test system: Human immunodeficiency virus 1; test: Selectivity index, ratio of IC50 for deltaTat/Rev deffective HIV1 in 1A2 cells to EC50 for deltaTat/Rev deffective HIV1 in 1A2 cells; type: functional
Method in brief: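 Ratio of the XTT IC50 in uninfected 1A2 cells to the syncytium-reduction EC50 against ∆Tat/RevMC99 virus in 1A2 cells.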

P388 = test: Cytotoxicity against mouse P388 cells after 72 hrs by sulforhodamine B assay; type: functional; settings: P388, 72 h, read-out: ED50 (the source's name); method in brief: as §1
L1210 = test: Cytotoxicity against mouse L1210 cells; type: functional

| Compound | EC50 [2] | inhibition [3] | EC50 (MCF7) | EC50 (KB) | IC50 [1] | EC50 (Lu1) | EC50 [4] | EC50 (Col2) | Ratio IC50/EC50 [5] | EC50 (P388) | EC90 (L1210) |
| --- | --- | --- | --- | --- | --- | --- | --- | --- | --- | --- | --- |
| CO[C@@]1(C)CO[C@@]2(C=C([C@@H]3CC[C@]45C[C@]34CC[C@@H]3[C@@]4(C)CC=C6C[C@@H](c7ccc8c(c7)OCO8)OC[C@]6(C)[C@@H]4C[C@@H](O)[C@]35C)C(=O)O2)C1 | 86.1 µg/mL (≈ 131 µM) | 55.5% | > 5 µg/mL | > 5 µg/mL | > 125 µg/mL | > 5 µg/mL | > 5 µg/mL | > 5 µg/mL | >1.5 | 0.5 µg/mL (≈ 0.759 µM) |  |
| CO[C@@]1(C)CO[C@@]2(C1)OC(=O)[C@H]([C@@H]1CC[C@]34C[C@]13CC[C@@H]1[C@@]3(C)CC=C5C[C@@H](c6ccc7c(c6)OCO7)OC[C@]5(C)[C@@H]3C[C@@H](O)[C@]14C)[C@H]2O | < 3.9 µg/mL | -0.5% | 1.1 µg/mL (≈ 1.63 µM) | > 5 µg/mL | 31.6 µg/mL (≈ 46.7 µM) | 3.1 µg/mL (≈ 4.58 µM) | > 5 µg/mL | 4.8 µg/mL (≈ 7.09 µM) | >8.1 | 0.005 µg/mL (≈ 0.00739 µM) |  |
| CO[C@@]1(C)CO[C@@]2(C=C([C@@H]3CC[C@]45C[C@]34CC[C@@H]3[C@@]4(C)CC=C6C[C@@H](c7ccccc7)OC[C@]6(C)[C@@H]4C[C@@H](O)[C@]35C)C(=O)O2)C1 | 72.9 µg/mL (≈ 119 µM) | 65.9% | > 5 µg/mL | > 5 µg/mL | > 125 µg/mL | > 5 µg/mL | > 5 µg/mL | > 5 µg/mL | >1.7 | 0.4 µg/mL (≈ 0.651 µM) |  |
| C/C(=C\[C@H]1C[C@@H]([C@@H]2CC[C@]34C[C@]23C=C[C@@H]2[C@@]3(C)CC=C5C[C@@H](c6ccccc6)OC[C@]5(C)[C@@H]3C[C@@H](O)[C@]24C)C(=O)O1)CO [DICHAPETALIN A] |  |  |  |  |  |  |  |  |  |  | < 0.0001 µg/mL |
| COc1cc2c(=O)oc3c(OC)c(O)cc4c(=O)oc(c1OC)c2c34 |  |  | > 5 µg/mL | > 5 µg/mL |  | > 5 µg/mL | > 5 µg/mL | > 5 µg/mL |  | > 5 µg/mL |  |
| Cc1c2ccncc2c(C)c2c1[nH]c1ccccc12 [ELLIPTECINE] |  |  | 0.4 µg/mL (≈ 1.62 µM) | 0.7 µg/mL (≈ 2.84 µM) |  | 0.2 µg/mL (≈ 0.812 µM) | 0.2 µg/mL (≈ 0.812 µM) | 0.5 µg/mL (≈ 2.03 µM) |  | 0.2 µg/mL (≈ 0.812 µM) |  |
| O=C1OCc2cc3cc4c(cc3c(-c3ccc5c(c3)OCO5)c21)OCO4 [TAIWANIN C] | > 125 µg/mL | 88.2% | > 5 µg/mL | > 5 µg/mL | > 125 µg/mL | > 5 µg/mL | > 5 µg/mL | > 5 µg/mL |  | > 5 µg/mL |  |
| COc1cc2c(O[C@@H]3OC[C@H](O)[C@H](O)[C@H]3O)c3c(c(-c4ccc5c(c4)OCO5)c2cc1OC)C(=O)OC3 [ACUTISSIMALIGNAN A] | < 3.9 µg/mL | 10.7% | 0.22 µg/mL (≈ 0.429 µM) | 0.59 µg/mL (≈ 1.15 µM) | 12.3 µg/mL (≈ 24 µM) | 0.14 µg/mL (≈ 0.273 µM) | 2.3 µg/mL (≈ 4.49 µM) | 0.25 µg/mL (≈ 0.488 µM) | >3.1 | 0.02 µg/mL (≈ 0.039 µM) |  |

Further lines, with some results ahead:

| EC50 [2] | inhibition [3] | Compound | EC50 (MCF7) | EC50 (KB) | IC50 [1] | EC50 (Lu1) | EC50 [4] | EC50 (Col2) | Ratio IC50/EC50 [5] | EC50 (P388) | EC90 (L1210) |
| --- | --- | --- | --- | --- | --- | --- | --- | --- | --- | --- | --- |
| 9.9 µg/mL (≈ 27.8 µM) | 45.4% | COc1cc(/C=C2/C(=O)OC[C@H]2Cc2ccc(O)c(OC)c2)ccc1O [ACUTISSIMALIGNAN B] | > 5 µg/mL | > 5 µg/mL | 48.2 µg/mL (≈ 135 µM) | > 5 µg/mL | > 5 µg/mL | > 5 µg/mL | 4.9 | > 5 µg/mL |  |
| 15.7 µg/mL (≈ 24.9 µM) | 51% | COc1c(OC(C)=O)cc2c(=O)oc3c(O)c(O[C@@H]4O[C@@H](C)[C@H](OC(C)=O)[C@@H](OC(C)=O)[C@H]4OC(C)=O)cc4c(=O)oc1c2c34 | > 5 µg/mL | > 5 µg/mL | 24.9 µg/mL (≈ 39.5 µM) | > 5 µg/mL | > 5 µg/mL | > 5 µg/mL | 1.6 | > 5 µg/mL |  |
| 34.6 µg/mL (≈ 98.2 µM) | 39.7% | O=C1OC[C@@H](Cc2ccc3c(c2)OCO3)/C1=C\c1ccc2c(c1)OCO2 [ISOGADIAN] | > 5 µg/mL | > 5 µg/mL | > 125 µg/mL | > 5 µg/mL | > 5 µg/mL | > 5 µg/mL | >3.6 | > 5 µg/mL |  |
| > 125 µg/mL | -9.2% | COc1c(O)cc2c(=O)oc3c(O)c(O[C@@H]4O[C@@H](C)[C@H](O)[C@@H](O)[C@H]4O)cc4c(=O)oc1c2c34 | > 5 µg/mL | > 5 µg/mL | > 125 µg/mL | > 5 µg/mL | > 5 µg/mL | > 5 µg/mL |  | > 5 µg/mL |  |
